Results published in ChEMBL document CHEMBL1921733, “III. Identification of novel CXCR3 chemokine receptor antagonists with a pyrazinyl-piperazinyl-piperidine scaffold” (Bioorg Med Chem Lett, 2011).
pIC50: −log10 of the molar value.

Tests used:
[1] = molecular target: T1, C-X-C chemokine receptor type 3 (Homo sapiens, UniProt P49682); assay: Displacement of [125I]CXCL10 from human CXCR3 expressed in mouse BA/F3 cells; assay type: cell-based, BaF3
T1 sequence (P49682 whole entry): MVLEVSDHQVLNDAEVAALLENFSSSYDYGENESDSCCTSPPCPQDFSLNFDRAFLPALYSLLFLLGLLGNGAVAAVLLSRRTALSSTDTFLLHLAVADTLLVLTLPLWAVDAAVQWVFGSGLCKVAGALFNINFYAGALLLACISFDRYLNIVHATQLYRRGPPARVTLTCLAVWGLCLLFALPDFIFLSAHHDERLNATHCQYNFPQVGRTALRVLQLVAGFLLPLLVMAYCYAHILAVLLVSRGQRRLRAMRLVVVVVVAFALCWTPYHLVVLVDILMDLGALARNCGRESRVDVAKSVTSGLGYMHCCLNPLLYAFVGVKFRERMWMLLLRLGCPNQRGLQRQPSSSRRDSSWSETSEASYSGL
Procedure, shortened: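 Radioligand displacement of 125I-labelled human CXCL10 from recombinant Ba/F3 cells expressing human CXCR3.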

[2] = molecular target: hERG (KCNH2) (Homo sapiens, UniProt Q12809); assay: Inhibition of human ERG at 10 uM by rubidium efflux assay
Sequence of hERG (KCNH2) (Q12809 whole entry): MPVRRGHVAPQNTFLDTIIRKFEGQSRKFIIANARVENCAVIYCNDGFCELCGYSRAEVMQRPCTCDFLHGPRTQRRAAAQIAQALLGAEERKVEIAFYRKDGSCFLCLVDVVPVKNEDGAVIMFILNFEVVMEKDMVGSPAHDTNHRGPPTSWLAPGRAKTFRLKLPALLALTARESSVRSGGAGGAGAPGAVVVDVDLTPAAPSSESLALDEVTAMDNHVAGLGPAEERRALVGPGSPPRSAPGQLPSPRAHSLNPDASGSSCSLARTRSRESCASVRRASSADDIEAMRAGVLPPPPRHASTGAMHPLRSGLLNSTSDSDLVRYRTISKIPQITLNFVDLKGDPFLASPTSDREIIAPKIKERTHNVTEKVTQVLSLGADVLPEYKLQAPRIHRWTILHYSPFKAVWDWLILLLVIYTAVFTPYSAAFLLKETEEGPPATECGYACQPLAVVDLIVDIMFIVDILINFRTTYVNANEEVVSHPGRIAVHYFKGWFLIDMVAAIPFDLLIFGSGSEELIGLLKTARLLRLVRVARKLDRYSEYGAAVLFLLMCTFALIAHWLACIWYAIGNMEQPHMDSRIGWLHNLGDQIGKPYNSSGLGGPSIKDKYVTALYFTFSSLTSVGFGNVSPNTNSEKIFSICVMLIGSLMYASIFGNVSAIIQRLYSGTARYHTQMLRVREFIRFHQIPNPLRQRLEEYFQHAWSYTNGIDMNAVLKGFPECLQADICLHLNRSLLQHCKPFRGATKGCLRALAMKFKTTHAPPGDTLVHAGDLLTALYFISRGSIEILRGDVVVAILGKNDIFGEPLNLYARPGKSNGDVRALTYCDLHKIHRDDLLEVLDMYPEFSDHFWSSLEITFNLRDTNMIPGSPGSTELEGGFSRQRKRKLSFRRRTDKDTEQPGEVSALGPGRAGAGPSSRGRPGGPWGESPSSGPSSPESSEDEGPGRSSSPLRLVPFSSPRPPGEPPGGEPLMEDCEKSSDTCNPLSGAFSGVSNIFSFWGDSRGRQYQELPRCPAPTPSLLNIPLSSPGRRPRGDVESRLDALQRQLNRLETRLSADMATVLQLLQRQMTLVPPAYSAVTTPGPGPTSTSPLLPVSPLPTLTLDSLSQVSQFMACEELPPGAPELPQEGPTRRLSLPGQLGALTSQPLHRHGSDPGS
Procedure, shortened: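 hERG K+ channel block measured by rubidium efflux with test compound at 10 μM, reported as % inhibition.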

[3] = AUC in rat at 10 mg/kg, po after 6 hrs; conditions: in vivo

pIC50 [1] | AUC at 6 h [3] | SMILES | inhibition at 10 µM [2]
8.38 | – | CC[C@H]1CN(c2ncc(C(=O)NC)nc2C)[C@H](C)CN1C1CCN(C(=O)c2ccc(Cl)cc2)CC1 | 30%
8.05 | – | CC[C@H]1CN(c2nc(N)c(C(=O)NCCNS(N)(=O)=O)nc2Cl)CCN1C1CCN(Cc2ccc(F)c(F)c2)CC1 | 4%
8.54 | – | CC[C@H]1CN(c2ncc(C(=O)NCCO)nc2Cl)CCN1C1CCN(C(=O)c2ccc(Cl)nc2N)CC1 | 11%
9.40 | – | CC[C@H]1CN(c2nc(N)c(C(=O)NCCO)nc2Cl)CCN1C1CCN(Cc2ccc(Cl)cc2)CC1 | –
8.62 | 12.1 µM·h | CC[C@H]1CN(c2ncc(C(=O)NC)nc2C)CCN1C1CCN(C(=O)c2ccc(Cl)nc2N)CC1 | 5%
8.72 | – | CC[C@H]1CN(c2nc(N)c(C(N)=O)nc2Cl)CCN1C1CCN(C(CO)c2ccc(Cl)cc2)CC1 (some centres undefined) | –
7.74 | – | CC[C@H]1CN(c2ncc(C(N)=O)nc2C)CCN1C1CCN(C(=O)c2ccc(Cl)cc2)CC1 | 6%
8.44 | – | CC[C@H]1CN(c2ncc(C(=O)NC)nc2C)CCN1C1CCN(C(=O)c2ccc(Cl)cc2)CC1 | 41%
8.72 | 15.3 µM·h | CC[C@H]1CN(c2ncc(C(N)=O)nc2C(F)(F)F)CCN1C1CCN(C(=O)c2ccc(Cl)nc2N)CC1 | 0%
8.19 | – | CC[C@H]1CN(c2nc(N)c(C(=O)NCCS(C)(=O)=O)nc2Cl)CCN1C1CCN(Cc2ccc(Cl)cc2)CC1 | –
8.27 | – | CC[C@H]1CN(c2ncc(C(N)=O)nc2C)[C@H](C)CN1C1CCN(C(=O)c2ccc(Cl)cc2)CC1 | 9%
8.82 | – | CC[C@H]1CN(c2ncc(C(=O)NC(C)(C)C)nc2Cl)CCN1C1CCN(C(=O)c2ccc(Cl)nc2N)CC1 | 13%
8.43 | – | CC[C@H]1CN(c2nc(N)c(C(N)=O)nc2Cl)CCN1C1CCN(Cc2ccc(OC(F)(F)F)cc2)CC1 | –
6.63 | – | CC[C@@H]1CN(C2CCN(C(=O)c3ccc(Cl)cc3)CC2)[C@@H](CC)CN1c1ncc(C(N)=O)nc1C | 13%
8.40 | 30.2 µM·h | CC[C@H]1CN(c2ncc(C(N)=O)nc2C)CCN1C1CCN(C(=O)c2ccc(Cl)nc2N)CC1 | 0%
8.96 | 8.4 µM·h | CC[C@H]1CN(c2ncc(C(=O)NC3CC3)nc2C)CCN1C1CCN(C(=O)c2ccc(Cl)cc2)CC1 | 74%
8.39 | – | CC[C@H]1CN(c2nc(N)c(C(N)=O)nc2Cl)CCN1C1CCN(Cc2ccc(Cl)cc2[C@H](O)C(N)=O)CC1 | 14%
9.52 | – | CC[C@H]1CN(c2nc(N)c(C(=O)NCC(C)O)nc2Cl)CCN1C1CCN(Cc2ccc(Cl)cc2)CC1 (some centres undefined) | –
8.08 | – | CC[C@H]1CN(c2nc(N)c(C(=O)NCC(C)(C)O)nc2Cl)CCN1C1CCN(Cc2ccc(Cl)cc2)CC1 | –
8.89 | 9.8 µM·h | CC[C@H]1CN(c2ncc(C(=O)NC3CC3)nc2C)[C@H](C)CN1C1CCN(C(=O)c2ccc(Cl)cc2)CC1 | 7%

pIC50 [1] | AUC at 6 h [3] | SMILES | inhibition at 10 µM [2]
8.60 | – | CC[C@H]1CN(c2ncc(C(N)=O)nc2Cl)CCN1C1CCN(C(=O)c2ccc(Cl)nc2N)CC1 | 7%
9.52 | – | CC[C@H]1CN(c2nc(N)c(C(=O)NC)nc2Cl)CCN1C1CCN(Cc2ccc(Cl)cc2)CC1 | –
9.05 | – | CC[C@H]1CN(c2nc(N)c(C(=O)NCCNS(=O)(=O)C(F)(F)F)nc2Cl)CCN1C1CCN(Cc2ccc(Cl)cc2)CC1 | –
8.07 | – | CC[C@H]1CN(c2nc(N)c(C(N)=O)nc2Cl)CCN1C1CCN(Cc2ccc(C#N)cc2)CC1 | –
8.47 | 5.9 µM·h | CC[C@H]1CN(c2nc(N)c(C(=O)NCCO)nc2Cl)CCN1C1CCN(C(=O)c2ccc(Cl)nc2N)CC1 | 17%
8.72 | 22 µM·h | CC[C@H]1CN(c2ncc(C(=O)NC3CC3)nc2C)CCN1C1CCN(C(=O)c2ccc(Cl)nc2N)CC1 | 16%
– | 5.1 µM·h | CC[C@H]1CN(c2nc(N)c(C(N)=O)nc2Cl)CCN1C1CCN(Cc2ccc(Cl)cc2)CC1 | –
8.36 | – | CC[C@H]1CN(c2nc(N)c(C(=O)NCCNS(C)(=O)=O)nc2Cl)CCN1C1CCN(Cc2ccc(Cl)cc2)CC1 | 39%
8.74 | 3.6 µM·h | CC[C@H]1CN(c2ncc(C(=O)NC3CC3)nc2C(F)(F)F)CCN1C1CCN(C(=O)c2ccc(Cl)nc2N)CC1 | 53%
– | 0.4 µM·h | CCNC(=O)c1cnc(N2CCN(C3CCN(Cc4ccc(Cl)cc4)CC3)[C@@H](CC)C2)c(Cl)c1 | –
8.82 | 6.4 µM·h | CC[C@H]1CN(c2ncc(C(=O)NC)nc2C(F)(F)F)CCN1C1CCN(C(=O)c2ccc(Cl)nc2N)CC1 | 0%
9.05 | – | CC[C@H]1CN(c2ncc(C(=O)NC(C)C)nc2Cl)CCN1C1CCN(C(=O)c2ccc(Cl)nc2N)CC1 | 56%
8.70 | 2.9 µM·h | CCNC(=O)c1cnc(N2CCN(C3CCN(C(=O)c4ccc(Cl)cc4)CC3)[C@@H](CC)C2)c(C)n1 | 44%
< 6.00 | – | CC[C@H]1CN(c2ncc(C(N)=O)nc2C)[C@@H](C)CN1C1CCN(C(=O)c2ccc(Cl)cc2)CC1 | –
8.82 | – | CC[C@H]1CN(c2nc(N)c(C(=O)N[C@@H]3CCOC3=O)nc2Cl)CCN1C1CCN(Cc2ccc(Cl)cc2)CC1 | –
8.54 | – | CC[C@H]1CN(c2ncc(C(=O)NC[C@@H](C)O)nc2Cl)CCN1C1CCN(C(=O)c2ccc(Cl)nc2N)CC1 | 17%
8.72 | – | CC[C@H]1CN(c2nc(N)c(C(=O)NCCNS(N)(=O)=O)nc2Cl)CCN1C1CCN(Cc2ccc(Cl)cc2)CC1 | –
9.10 | – | CC[C@H]1CN(c2nc(N)c(C(=O)NCC(F)(F)F)nc2Cl)CCN1C1CCN(Cc2ccc(Cl)cc2)CC1 | –
8.92 | – | CC[C@H]1CN(c2ncc(C(=O)NC3CC3)nc2Cl)CCN1C1CCN(C(=O)c2ccc(Cl)nc2N)CC1 | 19%
7.12 | – | CC[C@H]1CN(c2nc(N)c(C(N)=O)nc2Cl)CCN1C1CCN(C(=O)c2ccc(Cl)cc2)CC1 | –
